# Test results as given in ChEMBL document CHEMBL1129651, “3-Phenyl-substituted imidazo[1,5-alpha]quinoxalin-4-ones and imidazo[1,5-alpha]quinoxaline ureas that have high affinity at the GABAA/benzodiazepine receptor complex” (J Med Chem, 1996).
# Legend:
# Rattus norvegicus = experiment: Ability to antagonize metrazole-induced seizures (clonic and tonic) in rats after intraperitoneal injection; conditions: ip
# [1] = molecular target: GABA-A receptor; anion channel; experiment: Binding affinity against benzodiazepine receptor (BzR) in rat cortical membranes determined by competition experiments with radiolabeled [3H]flunitrazepam (Fnz); type: cell membranes
# [2] = molecular target: GABA-A receptor; anion channel (Rattus norvegicus) (UniProt O09028+P15431+P18506+P18508+P19969+P20236+P23574+P23576+P28471+P28473+P30191+P62813+P63079+P63138+Q91ZM7+Q9ES14)
# [3] = molecular target: GABA A receptor alpha-3/beta-2/gamma-2 (Rattus norvegicus) (UniProt P18508+P20236+P63138); experiment: In vitro efficacy as change in chloride current against GABA-A alpha-3-beta-2-gamma-2 subunit expression; type: functional
# Mus musculus [4] = organism: Mus musculus; experiment: Antagonism of benzodiazepine traction in mice; type: functional
# Method in brief: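 Male CF-1 mice given triazolam 1 mg/kg ip together with test compound ip, starting at 100 mg/kg, in 0.25% aqueous methyl cellulose. Dose-response run on 0.5 log scale. Loss of traction scored 15 min later. Absence of the expected loss marks antagonism. ED50 taken from lower doses.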
# Mus musculus [5] = organism: Mus musculus; experiment: Acute electroshock physical dependence activity (drug MA50/V122 MA50); type: functional
# Method in brief: (§1)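 Male CF-1 mice, 10/group, dosed sc twice daily for 3 days (0800, then 2 times that dose at 1600). Flumazenil 2.5 mg/kg iv in 5% aqueous N,N-dimethylacetamide given 24 h after the last dose. 5 min later electroshock seizure threshold estimated by up-down method (0.05 log steps; transpinnal 0.6 ms pulses, 100 Hz, 0.2 s). Comparison is against a saline-treated, flumazenil-injected control group.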
# Mus musculus [6] = organism: Mus musculus; experiment: Compound was tested for ethanol potentiation expressed as the loss of traction response (muscle relaxation); type: functional
# Method in brief: (§2)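 Male CF-1 mice given 50% aqueous ethanol orally (7.5 mL/kg) plus test compound sc in 0.25% aqueous methyl cellulose (10 mL/kg). Tested 30 min later. Traction: hindlimb placed on wire within 10 s when suspended by forepaws. Righting: rolls onto feet within 10 s when released on its back. Six mice per dose; ED50s determined.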
# Mus musculus [7] = organism: Mus musculus; experiment: Compound was tested for ethanol potentiation expressed as loss of righting reflex (anesthesia); type: functional
# Method in brief: as §2
# Mus musculus [8] = organism: Mus musculus; experiment: Compound was tested for Acute electroshock physical dependence activity (drug MA50/V122 MA50); No significant activity; type: functional
# Method in brief: as §1
SMILES,ED50 (Rattus norvegicus) [mg/kg],Ki [1] [nM],TBPS shift [2],Cl - current change [3],ED50 (Mus musculus [4]) [mg/kg],Activity (Mus musculus [5]),ED50 (Mus musculus [6]) [mg/kg],ED50 (Mus musculus [7]) [mg/kg],Activity (Mus musculus [8])
CC(C)n1c(=O)c2c(-c3ccccc3)ncn2c2ccc(F)cc21,> 50,39.6,0.77,,,,,,
CC(C)n1c(=O)c2c(-c3ccccc3)ncn2c2ccccc21,> 50,38.5,0.31,,,,,,
CCNC(=O)N1Cc2c(-c3ccc(F)cc3)ncn2-c2ccccc21,> 50,48.6,0.42,,,,,,
COc1ccc(-c2ncn3c2c(=O)n(C(C)C)c2c(C)cccc23)cc1,3.1,49.7,0.92,1.3,,,,,
CN(C)C(=O)N1c2ccccc2-n2cnc(-c3ccccc3)c2C1(C)C,,478,0.45,,,,,,
CC1CN(C(=O)N2Cc3c(-c4ccc(F)cc4)ncn3-c3cccc(Cl)c32)CC(C)N1C (centres undefined),1.8,47.4,0.62,,> 30,0.8,,,
CC(C)(C)NC(=O)N1Cc2c(-c3ccc(F)cc3)ncn2-c2ccccc21,> 50,283,1.02,,,,,,
CC1CN(C(=O)N2Cc3c(-c4ccc(F)cc4)ncn3-c3ccccc32)CC(C)N1 (centres undefined),1.1,5.85,0.75,,> 30,0.7,4,> 30,
Cc1ccc(-c2ncn3c2CN(C(=O)N2CCCC2)c2ccccc2-3)cc1,,1.54,1.19,,,,,,
COc1ccc(-c2ncn3c2c(=O)n(C(C)C)c2ccccc23)cc1,12.5,31.7,0.75,,,,> 30,> 30,
Cc1cccc2c1n(C(C)C)c(=O)c1c(-c3ccc(F)cc3)ncn12,2.6,126,1.83,1.7,,,,,
COc1ccc(-c2ncn3c2c(=O)n(C(C)C)c2cc(F)ccc23)cc1,> 50,81.5,0.97,,,,,,
CC(C)n1c(=O)c2c(-c3noc(C4CC4)n3)ncn2c2ccccc21 [PANADIPLON],1.6,,,,1.7,,6.6,> 30,0.95
COc1ccc(-c2ncn3c2CN(C(=O)N2CC(C)NC(C)C2)c2ccccc2-3)cc1 (centres undefined),0.8,1.39,0.31,,> 30,0.47,,,
CC1CN(C(=O)N2Cc3c(-c4ccc(F)cc4)ncn3-c3cccc(Cl)c32)CC(C)N1 (centres undefined),1.8,33.4,0.31,,> 30,,,,
Cc1ccc(-c2ncn3c2C(C)(C)N(C(=O)N(C)C)c2ccccc2-3)cc1,> 50,334,0.71,,,,,,
CN(C)C(=O)N1c2ccccc2-n2cnc(-c3ccc(F)cc3)c2C1(C)C,> 50,163,0.49,,,,,,
CC(C)n1c(=O)c2c(-c3ccc(F)cc3)ncn2c2ccc(Cl)cc21,> 50,1690,0.14,0.03,,,,,
Cc1ccc(-c2ncn3c2CN(C(=O)N(C)C)c2ccccc2-3)cc1,4.4,11.1,,,,0.87,,,
CC(C)n1c(=O)c2c(-c3ccc(F)cc3)ncn2c2ccc(F)cc21,> 50,59.4,0.8,,,,,,
O=C(c1ccccc1F)N1Cc2c(-c3ccc(F)cc3)ncn2-c2ccccc21,,42.4,0.84,,,,,,
COc1ccc(-c2ncn3c2c(=O)n(C(C)C)c2c(Cl)cccc23)cc1,1.3,27.9,1.04,1,> 30,,> 30,> 30,0.91
CC1CN(C(=O)N2Cc3c(-c4ccc(F)cc4)ncn3-c3ccccc32)CC(C)N1C (centres undefined),13,13.2,0.31,,> 30,0.8,,,
CC(C)n1c(=O)c2c(-c3cccc(F)c3)ncn2c2ccccc21,> 50,480,0.31,,,,,,
CC(C)OC(=O)N1Cc2c(-c3ccc(F)cc3)ncn2-c2ccccc21,6.3,50.8,0.93,,> 30,0.83,> 30,> 30,
Cc1ccc(-c2ncn3c2C(C)(C)N(C(=O)N2CCCC2)c2ccccc2-3)cc1,17.7,35,1.05,,,,,,

SMILES,ED50 (Rattus norvegicus) [mg/kg],Ki [1] [nM],TBPS shift [2],Cl - current change [3],ED50 (Mus musculus [4]) [mg/kg],Activity (Mus musculus [5]),ED50 (Mus musculus [6]) [mg/kg],ED50 (Mus musculus [7]) [mg/kg],Activity (Mus musculus [8])
CC1CN(C(=O)N2Cc3c(-c4ccc(F)cc4)ncn3-c3ccc(F)cc32)CC(C)N1C (centres undefined),1.3,,0.64,,,0.59,,,
COc1ccccc1-c1ncn2c1c(=O)n(C(C)C)c1ccccc12,,> 10000,,,,,,,
O=C(c1cccc(F)c1)N1Cc2c(-c3ccc(F)cc3)ncn2-c2ccccc21,1.3,5.91,1.06,,,0.87,,,
O=C(N1CCOCC1)N1Cc2c(-c3ccc(F)cc3)ncn2-c2ccc(Cl)cc21,0.76,15.2,1.05,,> 30,0.62,11,27,
O=C(N1CCCC1)N1Cc2c(-c3ccccc3)ncn2-c2ccccc21,,,0.69,,,,,,
CN(C)C(=O)N1Cc2c(-c3ccc(F)cc3)ncn2-c2ccccc21,4.4,2.96,0.53,,4.9,0.87,11,> 30,
CC1CN(C(=O)N2Cc3c(-c4ccc(F)cc4)ncn3-c3ccc(F)cc32)CC(C)N1 (centres undefined),0.5,2.49,0.72,,> 30,,,,
CC(C)n1c(=O)c2c(-c3ccc(C(F)(F)F)cc3)ncn2c2ccccc21,,> 10000,0.36,0.36,,,,,
COC(=O)N1Cc2c(-c3ccc(F)cc3)ncn2-c2ccccc21,> 50,47.2,0.53,,,,,,
CC(C)n1c(=O)c2c(-c3ccc(F)cc3)ncn2c2cccc(Cl)c21,0.9,14.6,2.04,3.4,,,,,
CN(C)C(=O)N1Cc2c(-c3ccccc3)ncn2-c2ccccc21,,3.41,0.4,,,,,,
O=C(N1CCOCC1)N1Cc2c(-c3ccc(F)cc3)ncn2-c2ccccc21,0.3,1.61,0.54,,,0.67,,,
O=C(N1CCCCC1)N1Cc2c(-c3ccccc3)ncn2-c2ccccc21,4.5,1.65,0.52,,> 30,0.82,0.5,> 30,
CC(C)n1c(=O)c2c(-c3cccc(C(F)(F)F)c3)ncn2c2ccccc21,> 50,188,0.45,0.03,,,,,
Cc1ccc(-c2ncn3c2c(=O)n(C(C)C)c2ccccc23)cc1,> 50,174,1.09,,,,,,
O=C(c1ccc(F)cc1)N1Cc2c(-c3ccc(F)cc3)ncn2-c2ccccc21,29.7,20.5,0.82,,,,,,
O=C(N1CCOCC1)N1Cc2c(-c3ccc(F)cc3)ncn2-c2ccc(F)cc21,0.14,2.16,0.7,,> 30,0.7,5,17,
COc1cccc(-c2ncn3c2c(=O)n(C(C)C)c2ccccc23)c1,> 50,207,0.24,0.12,,,,,
CC(C)n1c(=O)c2c(-c3ccc(F)cc3)ncn2c2ccccc21,30,115,0.58,0.45,> 30,,14,> 30,1
O=C(N1CCCC1)N1Cc2c(-c3ccc(F)cc3)ncn2-c2ccccc21,14.8,0.97,0.64,,> 30,0.88,0.34,> 30,
CN1C(=O)CN=C(c2ccccc2)c2cc(Cl)ccc21 [DIAZEPAM],0.5,,,,,18.2,0.54,0.86,
CC(C)n1c(=O)c2c(-c3ccc(Cl)cc3)ncn2c2ccccc21,> 50,,0.74,,,,,,
O=C(N1CCOCC1)N1Cc2c(-c3ccc(F)cc3)ncn2-c2cccc(Cl)c21,3.7,2.97,0.44,,,0.86,,,
NC(=O)N1Cc2c(-c3ccc(F)cc3)ncn2-c2ccccc21,> 50,216,0.29,,,,,,
CC1(C)c2c(-c3ccc(F)cc3)ncn2-c2ccccc2N1C(=O)N1CCCC1,> 50,12.6,0.6,,,,,,
